# Test results taken from ChEMBL document CHEMBL4825663 (J Med Chem, 2021).
# Columns and labels:
# [1] = Aqueous solubility of compound at pH 3.8; type: physicochemical; conditions: aqueous solution
# [2] = target: ATP-dependent translocase ABCB1 (Homo sapiens, UniProt P08183); assay: Inhibition of paclitaxel stimulated- P-gp ATPase activity (unknown origin)
# [3] = AUClast in Sprague-Dawley rat at 3 mg/kg, iv measured upto 48 hrs by LC-MS/MS analysis; type: ADME, organism-based; design: route intravenous, dose 3 mg/kg, time <=48; conditions: in vivo
# Outline: (§1)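 Single dose in male Sprague-Dawley rats and male Beagle dogs (n = 3 per species), given 3 mg/kg IV or 10 mg/kg PO. Plasma was sampled to derive Cmax, Tmax, T1/2 and AUClast by each route. Oral bioavailability (F) was calculated from the PO and IV AUClast.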
# [4] = Cmax in human at 900 mg, po administered as single dose; type: ADME, organism-based; design: route oral, dose 900 mg; conditions: in vivo
# [5] = Toxicity in Sprague-Dawley rat assessed as enlargement of mesenteric lymph nodes at >= 50 mg/kg, po and measured after 4 to 13 weeks; type: organism-based, Mesenteric lymph node; conditions: in vivo, time 4-13 weeks
# [6] = Oral bioavailability in Beagle dog at 10 mg/kg measured upto 48 hrs by LC-MS/MS analysis; type: ADME, organism-based, Canis lupus familiaris; conditions: in vivo
# Outline: (§2)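 Plasma pharmacokinetics in male Sprague-Dawley rats and male Beagle dogs (n = 3 per species), each given a single dose by IV at 3 mg/kg and by PO at 10 mg/kg. Cmax, Tmax, T1/2 and AUClast were derived for each route. F (%) was calculated from the PO and IV AUClast.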
# [7] = Oral bioavailability in Sprague-Dawley rat at 10 mg/kg measured upto 48 hrs by LC-MS/MS analysis; type: ADME, organism-based; conditions: in vivo; outline: as §2
# [8] = Toxicity in Beagle dog assessed as histiocytosis in lymph nodes at >= 100 mg/kg, po and measured after 13 weeks; type: organism-based, Canis lupus familiaris; conditions: in vivo, 2184 h
# [9] = Toxicity in Sprague-Dawley rat assessed as histiocytosis in lymph nodes at 10 to 50 mg/kg, po and measured after 4 to 13 weeks; type: organism-based, Lymph node; conditions: in vivo, dose lower 10 mg/kg, time lower 4 weeks, dose upper 50 mg/kg, time upper 13 weeks
# [10] = Drug distribution in Beagle dog spinal cord; type: ADME, tissue-based, Canis lupus familiaris; conditions: in vivo
# [11] = AUClast in Sprague-Dawley rat at 10 mg/kg, po measured upto 48 hrs by LC-MS/MS analysis; type: ADME, organism-based; design: route oral, dose 10 mg/kg, time <=48; conditions: in vivo; outline: as §1
# [12] = Drug distribution in Sprague-Dawley rat bile; type: ADME, tissue-based; conditions: in vivo
# [13] = Drug distribution in Beagle dog bile; type: ADME, tissue-based, Canis lupus familiaris; conditions: in vivo
# [14] = Cmax in Beagle dog at 10 mg/kg, po measured upto 48 hrs by LC-MS/MS analysis; conditions: in vivo
# [15] = target: T1, Broad substrate specificity ATP-binding cassette transporter ABCG2 (Homo sapiens, UniProt Q9UNQ0); assay: Inhibition of sulfasalazine-stimulated BCRP ATP ase activity (unknown origin)
# T1 sequence (Q9UNQ0 whole entry): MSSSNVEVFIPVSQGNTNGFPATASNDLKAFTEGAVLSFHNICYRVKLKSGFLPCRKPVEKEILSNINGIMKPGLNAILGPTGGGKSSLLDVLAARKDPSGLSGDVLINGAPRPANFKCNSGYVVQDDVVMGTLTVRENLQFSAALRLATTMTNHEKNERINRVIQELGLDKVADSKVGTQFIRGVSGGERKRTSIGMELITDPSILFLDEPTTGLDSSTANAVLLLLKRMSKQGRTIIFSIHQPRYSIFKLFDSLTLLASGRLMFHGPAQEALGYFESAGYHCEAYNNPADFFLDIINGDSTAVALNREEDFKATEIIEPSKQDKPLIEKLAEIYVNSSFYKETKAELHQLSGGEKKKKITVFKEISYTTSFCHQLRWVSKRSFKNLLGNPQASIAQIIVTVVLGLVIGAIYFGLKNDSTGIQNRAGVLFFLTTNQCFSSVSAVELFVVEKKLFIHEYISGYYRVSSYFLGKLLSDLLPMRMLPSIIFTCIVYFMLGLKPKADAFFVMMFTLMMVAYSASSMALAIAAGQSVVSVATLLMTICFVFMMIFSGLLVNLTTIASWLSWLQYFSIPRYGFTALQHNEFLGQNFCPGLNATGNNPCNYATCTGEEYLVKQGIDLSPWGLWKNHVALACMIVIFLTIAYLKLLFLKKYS
# [16] = target: T2, Organic anion transporter 3 (Homo sapiens, UniProt Q8TCC7); assay: Inhibition of human OAT3 assessed as reduction in intracellular probe substrate accumulation upto 100 uM by microplate scintillation counter analysis relative to control; type: cell-based
# T2 sequence (Q8TCC7 whole entry): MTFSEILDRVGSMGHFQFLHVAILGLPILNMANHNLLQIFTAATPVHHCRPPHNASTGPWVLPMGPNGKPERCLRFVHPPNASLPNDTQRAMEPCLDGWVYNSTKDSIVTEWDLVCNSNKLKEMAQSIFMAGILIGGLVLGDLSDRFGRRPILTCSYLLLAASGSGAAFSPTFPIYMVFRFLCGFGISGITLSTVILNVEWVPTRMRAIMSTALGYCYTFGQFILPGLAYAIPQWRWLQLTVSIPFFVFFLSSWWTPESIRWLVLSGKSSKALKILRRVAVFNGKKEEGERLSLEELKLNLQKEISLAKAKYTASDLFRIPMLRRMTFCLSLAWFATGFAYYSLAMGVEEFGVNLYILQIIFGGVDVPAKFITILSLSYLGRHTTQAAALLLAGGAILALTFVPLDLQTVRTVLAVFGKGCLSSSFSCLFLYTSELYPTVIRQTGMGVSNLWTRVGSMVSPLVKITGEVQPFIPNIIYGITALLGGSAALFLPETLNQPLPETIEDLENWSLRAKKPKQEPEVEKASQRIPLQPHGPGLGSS
# Outline: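 Cellular uptake-inhibition assays used Chinese hamster ovary, HEK293 or MDCKII cells stably expressing the respective human SLC transporter, run alongside the corresponding control cells. Inhibitor was tested at concentrations up to 100 μM.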
# [17] = Drug distribution in Sprague-Dawley rat brain; type: ADME, tissue-based; conditions: in vivo
# [18] = Toxicity in athymic nude mouse xenografted with human NCI-H460 cells assessed as mortality at 30 to 50 mg/kg, po administered every other day for 4 doses in presence of 12 to 20 mg/kg encequidar and monitored for 48 days; type: organism-based; conditions: in vivo, 1152 h, dose 30-50 mg/kg, time 48 day
# [19] = Ratio of drug concentration in BALB/c mouse liver to plasma at 20 mg/kg, po measured upto 24 hrs in presence of 10 mg/kg encequidar by LC-MS/MS analysis; type: ADME, organism-based
# [20] = Drug distribution in BALB/c mouse kidney at 20 mg/kg, po measured upto 24 hrs in presence of 10 mg/kg encequidar by LC-MS/MS analysis; type: ADME, organism-based; conditions: in vivo
# [21] = Drug distribution in Sprague-Dawley rat intestine at 20 mg/kg, po measured upto 168 hrs in presence of 10 mg/kg encequidar by LC-MS/MS analysis; type: ADME, organism-based; conditions: in vivo
# [22] = Toxicity in athymic nude mouse xenografted with human NCI-H460 cells assessed as reduction in body weight at 30 to 50 mg/kg, po administered every other day for 4 doses in presence of 12 to 20 mg/kg encequidar and monitored for 48 days; type: organism-based; conditions: in vivo, 1152 h, dose 30-50 mg/kg, time 48 day
# [23] = AUClast in Sprague-Dawley rat at 20 mg/kg, po measured upto 24 hrs in presence of 10 mg/kg encequidar by LC-MS/MS analysis; type: ADME, organism-based; design: route oral, dose 20 mg/kg, time <=24; conditions: in vivo
# Sequence of ATP-dependent translocase ABCB1 (P08183 whole entry): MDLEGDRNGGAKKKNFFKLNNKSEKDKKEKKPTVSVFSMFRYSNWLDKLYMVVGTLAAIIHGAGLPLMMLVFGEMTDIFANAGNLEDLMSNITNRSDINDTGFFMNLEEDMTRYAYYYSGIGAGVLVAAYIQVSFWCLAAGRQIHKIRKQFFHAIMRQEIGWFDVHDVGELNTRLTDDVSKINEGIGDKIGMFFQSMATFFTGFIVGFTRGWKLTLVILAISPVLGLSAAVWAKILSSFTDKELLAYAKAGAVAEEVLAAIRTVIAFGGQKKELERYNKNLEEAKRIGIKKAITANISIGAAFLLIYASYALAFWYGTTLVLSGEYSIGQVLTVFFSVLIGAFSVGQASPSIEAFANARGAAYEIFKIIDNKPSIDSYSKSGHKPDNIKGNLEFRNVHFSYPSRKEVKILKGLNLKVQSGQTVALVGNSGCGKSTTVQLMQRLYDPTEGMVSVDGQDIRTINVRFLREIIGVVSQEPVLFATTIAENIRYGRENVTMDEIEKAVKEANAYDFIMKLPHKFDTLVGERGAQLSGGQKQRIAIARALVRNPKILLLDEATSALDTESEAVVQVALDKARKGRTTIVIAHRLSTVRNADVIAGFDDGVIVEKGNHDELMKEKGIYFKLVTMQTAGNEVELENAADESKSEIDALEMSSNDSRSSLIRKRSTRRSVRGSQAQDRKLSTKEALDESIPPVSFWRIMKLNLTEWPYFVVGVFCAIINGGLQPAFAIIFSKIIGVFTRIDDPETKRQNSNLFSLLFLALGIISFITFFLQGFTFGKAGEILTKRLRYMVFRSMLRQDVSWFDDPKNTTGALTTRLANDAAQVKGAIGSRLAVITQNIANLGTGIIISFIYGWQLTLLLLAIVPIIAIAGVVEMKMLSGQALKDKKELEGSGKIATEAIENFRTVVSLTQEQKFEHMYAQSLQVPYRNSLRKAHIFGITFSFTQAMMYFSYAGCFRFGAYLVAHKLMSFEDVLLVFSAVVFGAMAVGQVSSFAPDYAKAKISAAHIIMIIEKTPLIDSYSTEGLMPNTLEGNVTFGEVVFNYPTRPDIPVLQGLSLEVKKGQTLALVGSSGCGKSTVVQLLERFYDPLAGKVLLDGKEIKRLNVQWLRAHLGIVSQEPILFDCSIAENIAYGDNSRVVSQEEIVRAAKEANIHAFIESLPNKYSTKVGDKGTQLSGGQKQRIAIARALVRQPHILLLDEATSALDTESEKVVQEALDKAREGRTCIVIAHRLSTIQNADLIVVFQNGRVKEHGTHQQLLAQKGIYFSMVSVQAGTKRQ
smiles,measurement,setting,value
COc1cc2c(cc1OC)CN(CCc1ccc(-n3nnc(-c4cc(OC)c(OC)cc4NC(=O)c4cc(=O)c5ccccc5o4)n3)cc1)CC2,solubility,[1],0.219 µg/mL
same,IC50,[2],0.6 nM
same,AUC(0-t) at 48 h,[3],619 ng·h/mL
same,Cmax,[4],6.6 ng/mL
same,Activity,[5],Toxic
same,bioavailability,[6],11.2%
same,bioavailability,[7],6.25%
same,Activity,[8],Toxic
same,Activity,[9],Toxic
same,Drug uptake,[10],Not Active
same,AUC(0-t) at 48 h,[11],129 ng·h/mL
same,Drug uptake,[12],Active
same,Drug uptake,[13],Active
same,Cmax,[14],26.6 ng/mL
same,IC50,[15],> 3720 nM
same,inhibition (INH),[16],< 50%
same,Drug uptake,[17],Not Active
CC(=O)O[C@H]1C(=O)[C@@]2(C)[C@H]([C@H](OC(=O)c3ccccc3)[C@]3(O)C[C@H](OC(=O)[C@H](O)[C@@H](NC(=O)c4ccccc4)c4ccccc4)C(C)=C1C3(C)C)[C@]1(OC(C)=O)CO[C@@H]1C[C@@H]2O [PACLITAXEL],Activity,[18],Non-Toxic
same,Kp at 24 h,[19],> 1
same,Drug uptake,[20],Active
same,Drug uptake,[21],Active
same,Activity,[22],Toxic
same,AUC(0-t) at 24 h,[23],3760 ng·h/mL
